# Source: PubChem
# A selection: hits, their analogues and other compounds. The true share with any hit is near 0.72%.
# bIAP act = increases bovine intestinal alkaline phosphatase activity; actives 0.17% (n = 200,000); AID 1016; purified bovine IAP, CDP-star luminescence, 30 min; stronger effect = higher value; fold of DMSO-control signal, blank-subtracted; activation factor at 20 µM;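 active = activation factor of 2 or more at 20 µM, a signal rise over negative controls twice the positive control's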
# mIAP block = blocks mouse intestinal alkaline phosphatase; purified mouse IAP, CDP-Star luminescence, 30 min; inhibition, % at 10 µM; actives 0.2% (n = 330,000); AID 2806;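 active = inhibition of at least 40% at 10 µM in the primary screen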;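 also: plate controls were DMSO with enzyme for no effect and no enzyme wells for full effect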
# hIAP act = human IAP activation; P09923; purified human IAP, CDP-Star luminescence, 30 min; stronger effect = higher value; 1 = vehicle-only enzyme, 0 = enzyme-free background; activation factor at 10 µM; actives 0.16% (n = 330,000);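 active = activation factor of the enzyme at least 2-fold when tested at 20 µM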
# Target sequence (P09923 whole entry, looked up): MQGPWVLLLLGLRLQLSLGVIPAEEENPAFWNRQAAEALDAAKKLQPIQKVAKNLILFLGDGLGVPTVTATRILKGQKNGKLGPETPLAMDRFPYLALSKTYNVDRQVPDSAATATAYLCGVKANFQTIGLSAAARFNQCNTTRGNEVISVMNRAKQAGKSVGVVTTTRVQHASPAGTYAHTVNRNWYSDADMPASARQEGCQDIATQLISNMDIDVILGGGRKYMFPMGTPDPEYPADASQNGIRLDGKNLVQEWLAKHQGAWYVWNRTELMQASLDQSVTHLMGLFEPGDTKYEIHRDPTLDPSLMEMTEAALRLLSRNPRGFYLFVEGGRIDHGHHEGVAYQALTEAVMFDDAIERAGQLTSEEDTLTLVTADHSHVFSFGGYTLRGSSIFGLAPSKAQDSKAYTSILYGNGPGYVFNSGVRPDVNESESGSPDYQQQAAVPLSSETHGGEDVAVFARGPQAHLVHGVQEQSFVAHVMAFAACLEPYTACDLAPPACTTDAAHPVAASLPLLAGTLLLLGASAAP
# hIAP inh = human IAP inhibition. purified IAP, CDP-Star luminescence, 30 min. inhibition, % at 10 µM. P09923. actives 0.12% (n = 330,000);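 active = inhibition reaching a set limit with compound at 10 µM in the primary screen, cut at about 35% in these data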;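 also: plate controls were DMSO wells with enzyme for no effect and no-enzyme buffer wells for full effect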
# bIAP inh = intestinal alkaline phosphatase (bovine) inhibition; purified bovine IAP, CDP-star luminescence, 30 min; inhibition, % at 20 µM; 190,000 tested, under 10 active; AID 1019;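 active = over 50% inhibition of intestinal alkaline phosphatase at 20 µM in the single-dose screen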
#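 System: Purified bovine intestinal alkaline phosphatase (IAP) enzyme | Input: IAP diluted 1/65,000,000 in the well | Also added: CDP-star chemiluminescent phosphatase substrate, 30 µM final | Dosing: 20 µM single dose | Times: Enzyme reaction for 30 min at room temperature | Detection: Luminescence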
# mIAP activ = increases mouse intestinal alkaline phosphatase activity | muIAP, CDP-Star luminescence, 30 min; stronger effect = higher value; 1 = vehicle-only enzyme signal, 0 = enzyme-free wells | activation factor at 10 µM | actives 0.24% (n = 330,000);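 active = activation factor of at least 2 at 20 µM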
#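 also added = chemiluminescent substrate CDP-Star | test system = mouse IAP enzyme | signal = chemiluminescence readout | compound = DMSO-dissolved test compounds | incubation = 30 min at room temperature | benchmarks = DMSO wells, no-enzyme wells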
# * = called active by the depositor; i = inactive; x = no result given.
SMILES,bIAP act,mIAP block,hIAP act,hIAP inh,bIAP inh,mIAP activ
Cc1ccc(NC(=O)N/C=C/c2ccccc2)cc1,0.8,-123,0.95,5,16,2.2*
Cc1ccc(N2CCN(C(=O)CCc3nc4ccccc4[nH]3)CC2)c(C)c1,2.7*,-41,1.1,-6,-166,1.4
CCN(CC)S(=O)(=O)c1ccc(/C=C/C(=O)OCC(=O)NCc2cccs2)cc1,x,-1,0.99,1,x,1
CCCCc1ccc(NC(=S)NCc2cccc(OC)c2)cc1,0.9,-146,0.89,11,11,2.5*
O=C(NNC(=O)C1CCCCC1)c1ccco1,0.9,8,1.2,-16,7,0.92
CC(C(=O)NCc1ccco1)n1ccc2cc(S(=O)(=O)N3CCCC3)ccc21 (configuration not stated),x,-4,1.1,-5,x,1
Cc1c(C(=O)O)sc2nc3n(c(=O)c12)CCC(C)CC3 (configuration not stated),1.1,41*,1.1,-14,-5,0.59
CCOC(=O)N1CCC(NC(=O)c2ccc3c(c2)N(Cc2ccccc2)CCS3)CC1,2.5*,-27,0.96,4,-152,1.3
Cc1csc(SC(C)c2nc3scc(-c4ccccc4)c3c(=O)[nH]2)n1 (configuration not stated),x,-1,1,0,x,1
CCCCNC(=S)Nc1ccc(Oc2ccccc2)cc1,0.8,-135,1.1,-10,23,2.3*
CSc1nsc(SC)c1NC(=O)OCCc1ccccn1,0.9,41*,0.98,2,11,0.59
CCCC(O)(CCC)C(=O)NNc1ccc(C)cc1,x,-1,0.91,10,x,1
CC(C(=O)NCC1CCCCC1)N1CCN(S(=O)(=O)c2cccs2)CC1 (configuration not stated),x,-3,1.2,-21,x,1
CN(CC(=O)Nc1ccc(F)c(F)c1F)C(=O)C1COc2ccccc2O1 (configuration not stated),x,6,1,-2,x,0.94
Cc1cc(C2N=C(N)Nc3nc4ccccc4n32)c(C)n1-c1ccccc1Cl (configuration not stated),4.1*,-96,0.81,20,-312,2
CC1CCc2sc(C(=O)N/N=C/c3ccc(O)cc3)cc2C1 (configuration not stated),x,7,0.96,4,x,0.93
S=C(NCc1ccccc1)Nc1cccc(Cl)c1,0.9,-127,1.1,-8,8,2.3*
CCOc1ccc(NS(=O)(=O)c2cc(C(=O)N(CC)CC(=O)NCc3cccs3)ccc2C)cc1,x,8,0.99,1,x,0.92
CCCN1C=CC(=C/C=C(\C#N)C(=O)OCC)C=C1,0.5,26,0.63,37*,49,0.74
CN(C)c1ccc(/C=C(/C(=O)c2ccc(Cl)cc2Cl)n2cncn2)cc1,0.9,42*,0.75,25,6,0.58
C[C@H](CO)N1C[C@H](C)[C@@H](CN(C)C(=O)Nc2ccccc2)Oc2ccc(NC(=O)NC3CCCCC3)cc2C1=O,x,-108,1,-1,x,2.1*
O=C(NC(=S)N1CCCCC1)C12CC3CC(CC(C3)C1)C2,0.7,2,1.1,-14,26,0.98
CCc1ccc(-c2nc(CN3CCC(C(=O)NCCN(CC)c4ccccc4)CC3)c(C)o2)cc1,4.4*,-101,0.76,24,-336,2*
C[C@@H]1CCCCCCCCC(=O)OCCN(C(=O)OC(C)(C)C)[C@H](C)CCCCCCCCC(=O)OCCN(C(=O)OC(C)(C)C)[C@H](C)CCCCCCCCC(=O)OCCN1C(=O)OC(C)(C)C,x,6,0.94,6,x,0.94
COc1cccc(C(=O)NC2CC3CCCC(C2)N3CC(=O)Nc2ccccc2C(F)(F)F)c1 (configuration not stated),x,-5,0.95,5,x,1
SMILES,bIAP act,mIAP block,hIAP act,hIAP inh,bIAP inh,mIAP activ
CCCc1ccc(C(C)NC(=S)NCc2ccc(F)cc2)cc1 (configuration not stated),x,-196,1.5,-46,x,3*
COc1ccc(CNC(=S)Nc2ccc(F)c(Cl)c2)cc1OC,1,-157,1.5,-53,4,2.6*
Cc1c(C(=O)N2CCCCC2)c(S(=O)(=O)NCCc2ccc(Cl)cc2)c(C)n1C,x,12,1.3,-26,x,0.88
Cc1cccc(NC(=O)c2cn(-c3ccccc3)nc2-c2ccccc2)c1,0.9,-159,1.1,-9,6,2.6*
CC1CN(C(=O)Cc2ccc(-c3ccccc3)cc2)CC(C)O1 (configuration not stated),1.1,5,0.81,19,-10,0.95
Cc1cc(O)c2c(c1)C(=O)c1cc(O)cc(O)c1C2=O,x,18,1,0,x,0.82
COc1cccc(CC(NC(C)=O)C(=O)NC2CCN(C(=O)NCc3ccccc3)CC2)c1 (configuration not stated),x,-8,1.1,-12,x,1.1
O=C(Nc1nc(-c2ccc(Cl)cc2)cs1)NC1CCCCC1,1,-269,0.93,7,4,3.7*
CN(CC(=O)Nc1ccccc1Br)C(=O)c1cccn1C,x,-5,1,-3,x,1
C=CCN=C(NC#N)SCCc1ccccc1,0.7,0,1,0,34,0.99
CC(=O)NNc1ncnc2c1cnn2-c1ccc(C)cc1,1.3,18,3.1*,-206,-28,0.81
O=C(Nc1ccc(Cl)cc1)NC1(C(=O)NCCCN2CCOCC2)CCCCC1,2.8*,-8,0.99,0,-176,1.1
O=C(Cn1c(CSc2ccccc2)nc2ccccc21)Nc1ccccc1,1.1,x,x,x,-8,x
COC(=O)c1cn(C(=O)c2cccc(Br)c2)c2ccccc12,x,2,0.97,3,x,0.98
Cc1ccc(N2CC(C(=O)OCC(=O)Nc3ccc(F)cc3F)CC2=O)cc1 (configuration not stated),x,2,1,-5,x,0.98
O=C(NC(C(=O)N/N=C/c1cccnc1)c1n[nH]c(=O)c2ccccc12)c1ccccc1 (configuration not stated),x,-8,1.1,-12,x,1.1
C#CCOCCOCCOCCNc1nc(N2CCN(C(=O)CCCCCCCCCCNC(=O)[C@@H](CCSC)n3cc(CCO)nn3)CC2)nc(N2CCN(C(=O)CCCCCCCCCCNC(=O)[C@H](CCSC)n3cc(CCO)nn3)CC2)n1,x,-164,0.88,12,x,2.6*
Cc1cccc(NC(=S)NC2CC3CCCC(C2)N3Cc2cccs2)c1C (configuration not stated),1.3,-131,1.2,-22,-28,2.3*
CCOC(=O)c1ccc(NC(=S)NCCc2ccccc2F)cc1,0.9,-124,1.2,-20,12,2.2*
O=C1CCCCN1CC(=O)N1CCCC(Nc2ccc(F)cc2)C1 (configuration not stated),x,44*,1.4,-42,x,0.56
CCn1ccnc1CNCc1cn(-c2cc(C)ccc2C)nc1-c1ccccc1,2.7*,-34,1.2,-18,-170,1.3
O=C(O)Cc1ccc(O)c(O)c1,x,60*,0.85,15,x,0.4
